This note sets out measurements from PubChem BioAssay.

As a reminder, the inhibition is the change of the read-out against control, counted positive when it falls.

Molecules are shown by their SMILES. Active and inactive are the calls of the source.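 Rule for the calls, unless noted: active = inhibition at or above 50% at 10 µM; inactive = inhibition below 50%.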

Test [1] in a line: inhibitors of TNFa-induced NFkB p65 translocation, primary screen, imaging, HUVEC, MLSMR starter and 10KST1 sets (AID 438;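 active = inhibition above 20% together with a positive visual image hit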;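 note: compound added about 3h40 before a 20 min TNFalpha stimulation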;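 for inhibition: signal is the nuclear over cytoplasmic p65 intensity ratio per well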). The following applies: HUVEC TNFa-induced p65 nuclear translocation; cell count: measured here: nuclei count (cytotoxicity indicator), at 2.08 µM; inhibition: at 2 µM, stronger effect = higher value, 0% TNFa-plus-vehicle, 100% no-TNFa wells.
A short description of test [2]: reduction of polyQ htt aggregates in cells – imaging, exon1htt(103Q)mCFP cells, high-content imaging, primary screen (AID 483;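 active = visual image review flags a hit and inhibition of aggregation exceeds 20%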;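 note: compound exposure lasted 3 days before fixation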;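 for nuclei count: percent of the per-plate median nuclei count of sample wells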). The note with it: exon1htt(103Q)mCFP cell line, aggregate imaging, at 2 µM; inhibition of aggregation: stronger effect = higher value; nuclei count: measured here: cell count, toxicity.
Test [3] can be described thus: endothelial E-selectin expression blockers – imaging, HUVEC, immunofluorescence, MLSMR starter and 10KST1 sets, primary screen (AID 487;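 active = visually confirmed hit in the image check and inhibition above 20%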;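 for inhibition: signal is fraction of cell area covered by stained E-selectin grains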;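 for nuclei count: 100% = median nuclei count of all wells on the same plate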). The following applies: HUVEC TNFalpha-induced E-selectin immunofluorescence imaging, at 2 µM; inhibition: stronger effect = higher value; nuclei count: measured here: cell number, toxicity.
Test [4] has as its target Voltage-gated potassium channel subunit beta-2 (Rattus norvegicus) (UniProt P62483). The test can be described thus: inhibitors of rat Kvbeta2 reductase activity – biochemical, NADPH fluorescence, primary screen (AID 622;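 active = fluorescence slope higher than the sample average by over 3 SD, cut at about -0.22 in these data, passing the limit was not always enough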;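 note: slope of raw intensity against log time taken from 70 to 1610 s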). The note with it: recombinant KvBeta, 4-cyanobenzaldehyde reduction, at 10 µM, stronger effect = higher value.
Test [5] shares this target. The test can be described thus: enhancers of rat Kvbeta2 NADPH turnover – biochemical, NADPH fluorescence, primary screen (AID 623;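 active = NADPH fluorescence slope more negative than the mean of all samples by about 3 SD, 99.7% confidence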;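 note: fluorescence intensity change per second fitted from 20 to 320 s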). The following applies: Recombinant KvBeta, NADPH fluorescence decrease slope, 10 min; at 10 µM; stronger effect = lower value.
The target in test [6] is Muscarinic acetylcholine receptor M4 (Homo sapiens) (UniProt P08173). In words: M4-linked GIRK flux change, two-sided – cell-based, HEK293 M4/GIRK, thallium flux, BTC-AM, M4 allosteric agonist project, primary screen (AID 625;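 active = fluorescence slope after compound addition differing from the mean of all tested samples at 99.7% confidence, mostly higher but some lower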;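 note: thallium influx through GIRK channels coupled to M4 in HEK293 cells with BTC-AM dye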). The note with it: at 10 µM, actives lie on both sides. In short, it runs like this: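 Material: M4/GIRK1/GIRK2 stable HEK293 cell line. Medium: pH 7.3 thallium assay buffer. Dosing: single compound concentration, 10 µM final. Schedule: 1 h dye loading, 2 min kinetic read. Measured by: kinetic fluorescence with BTC-AM dye. Read-out: post-addition slope, 15–24 s, of baseline-normalized fluorescence. Benchmarks: carbachol and DMSO controls.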
Sequence of Muscarinic acetylcholine receptor M4 (Homo sapiens) (P08173 whole entry, looked up): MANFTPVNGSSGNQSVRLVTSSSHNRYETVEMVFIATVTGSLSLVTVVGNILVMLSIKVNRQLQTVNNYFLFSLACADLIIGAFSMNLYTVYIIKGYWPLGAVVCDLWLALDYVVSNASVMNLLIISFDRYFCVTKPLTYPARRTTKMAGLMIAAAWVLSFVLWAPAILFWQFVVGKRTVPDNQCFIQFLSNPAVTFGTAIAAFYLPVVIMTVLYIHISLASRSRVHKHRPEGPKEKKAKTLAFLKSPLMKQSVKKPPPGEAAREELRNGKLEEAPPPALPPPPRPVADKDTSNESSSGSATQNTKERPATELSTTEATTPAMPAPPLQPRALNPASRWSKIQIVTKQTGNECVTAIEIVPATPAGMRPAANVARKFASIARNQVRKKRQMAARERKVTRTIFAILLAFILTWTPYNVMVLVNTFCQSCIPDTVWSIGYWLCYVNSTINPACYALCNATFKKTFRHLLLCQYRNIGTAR

A short description of test [7]: blockers of RIG-like receptor reporter activation – cell-based, Sendai virus stimulus, luciferase, 10K MLSCN set, TLR/RLR signaling modifier project, primary screen (AID 602276).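 Note: firefly luciferase from ISG56 promoter only with Renilla not read in this screen; 0% = Sendai virus plus DMSO and 100% = medium plus DMSO without virus.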 The note with it: HEK293 RL24 IRF3 luciferase reporter, at 10 µM, stronger effect = higher value.
The nature of test [8]: TLR3 IRF3 reporter activation blockers – cell-based, poly I:C stimulus, luciferase, 10K MLSCN set, primary screen (AID 602277;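 active = inhibition of the reporter signal at or above 50%; inactive = inhibition below 50%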). The note with it: HEK293-TLR3 RL24 IRF3 luciferase reporter, at 10 µM, stronger effect = higher value. (In a reporter assay the amount or activity of a reporter protein is the signal.)

Sequence of Voltage-gated potassium channel subunit beta-2 (Rattus norvegicus) (P62483 whole entry, looked up): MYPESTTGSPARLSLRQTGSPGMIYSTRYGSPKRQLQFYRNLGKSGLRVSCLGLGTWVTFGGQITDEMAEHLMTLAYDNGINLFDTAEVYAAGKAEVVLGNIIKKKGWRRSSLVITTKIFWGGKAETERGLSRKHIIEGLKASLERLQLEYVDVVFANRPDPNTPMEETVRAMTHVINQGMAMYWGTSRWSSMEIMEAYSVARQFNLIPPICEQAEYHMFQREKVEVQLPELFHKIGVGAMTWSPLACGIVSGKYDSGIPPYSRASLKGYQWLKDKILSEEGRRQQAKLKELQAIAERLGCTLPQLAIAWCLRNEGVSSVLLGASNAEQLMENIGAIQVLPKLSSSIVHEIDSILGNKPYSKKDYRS

As for `CCC(=O)N1CCc2cc(S(=O)(=O)CCC(=O)Nc3ccc(C)c(F)c3)ccc21`, the cell count in test [1] was 565. Moreover, the inhibition is 2.7% (inactive) in test [1], -119% (inactive) in test [3], 8.99% (inactive) in test [7] and 14.5% (inactive) in test [8]. The inhibition of aggregation in test [2] was -3% (inactive). The nuclei count in test [2] was determined as 111%; in test [3], 136%. Besides, the fluorescence slope in test [4] is -0.504 (inactive); in test [6] it was 0.00659 (inactive). Further, the NADPH fluorescence slope in test [5] is 0.000146 (inactive).
For the compound `O=S(=O)(NCC1CCCO1)c1cccc(C(F)(F)F)c1` (stereo not drawn), the cell count in test [1] was found to be 611. Further, the inhibition in test [1] was -4.8% (inactive); in test [3] it was -51.8% (inactive); in test [7] it was 1.55% (inactive); in test [8], 12.2% (inactive). Besides, the inhibition of aggregation in test [2] is -6.4% (inactive). The values for the nuclei count in test [2] and in test [3] were 100% and 159%, respectively. For the same compound, the fluorescence slope in test [4] is -0.568 (inactive); in test [6] it was 0.00471 (inactive). Also, the NADPH fluorescence slope in test [5] was 4.6e-05 (inactive).
On to `Cc1[nH]c2ccccc2c(=O)c1CN(C)Cc1ccccc1`, for which the cell count in test [1] turned out to be 270. The inhibition in test [1] was 2.9% (inactive); in test [3], -124% (inactive); in test [7], -21% (inactive); in test [8] it was -31.5% (inactive). For the same compound, the inhibition of aggregation in test [2] was 13.3% (inactive). Also, the nuclei count worked out at 97.7% in test [2] and 117% in test [3]. Also, the results for the fluorescence slope in test [4] and in test [6] were -0.58 (inactive) and 0.00538 (inactive), respectively. Further, the NADPH fluorescence slope in test [5] is 2e-05 (inactive).
In the case of `CN(C)C=Nc1nonc1N`, the cell count in test [1] is 429. Moreover, the inhibition in test [1] was 9% (inactive); in test [3] it was 24.6% (inactive); in test [7], 18% (inactive); in test [8], 21% (inactive). Also, in test [2], the inhibition of aggregation is -2% (inactive). The nuclei count turned out to be 105% in test [2] and 99.3% in test [3]. Moreover, the figures for the fluorescence slope in test [4] and in test [6] were -0.584 (inactive) and 0.00382 (inactive), respectively. For the same compound, in test [5], the NADPH fluorescence slope is -7.3e-05 (inactive).
On to `COC(=O)C1=C(C)N(c2ccc(C(=O)OC)cc2)C(=O)C1`, for which the cell count in test [1] was determined as 734. Moreover, the inhibition in test [1] is 4% (inactive); in test [3] it was 23.7% (inactive); in test [7], 16.3% (inactive); in test [8], 6.55% (inactive). The inhibition of aggregation in test [2] is -26.4% (inactive). Moreover, the values for the nuclei count in test [2] and in test [3] were 87.2% and 105%, respectively. Besides, the fluorescence slope in test [4] is -0.567 (inactive); in test [6], 0.00678 (inactive). Also, the NADPH fluorescence slope in test [5] is -4e-05 (inactive).
On to `CCOc1ccccc1NC(=O)N1C2CCCC1CC(NC(=O)C1CC1)C2` (stereo not drawn), for which, in test [1], the cell count amounted to 417. Further, the inhibition in test [1] is -3.2% (inactive); in test [3], -75.6% (inactive); in test [7], 17.1% (inactive); in test [8], 23.8% (inactive). Besides, the inhibition of aggregation in test [2] is 6.6% (inactive). The nuclei count in test [2] was determined as 110%; in test [3], 97.6%. Moreover, the fluorescence slope is -0.515 (inactive) in test [4] and 0.00474 (inactive) in test [6]. For the same compound, the NADPH fluorescence slope in test [5] is 4.4e-06 (inactive).
As to `COc1ccc2c(-c3cccnc3)cc(=O)[nH]c2c1`, in test [1], the cell count was 363. In addition, the inhibition in test [1] is 4.3% (inactive); in test [3], 36.3% (inactive); in test [7], 13.4% (inactive); in test [8], 26.1% (inactive). Also, in test [2], the inhibition of aggregation is -5.5% (inactive). For the same compound, the results for the nuclei count in test [2] and in test [3] were 84.5% and 79.4%, respectively. Also, the fluorescence slope in test [4] was -0.39 (inactive); in test [6], 0.00553 (inactive). Further, the NADPH fluorescence slope in test [5] is -9.1e-05 (inactive).
As for `Cc1cc(C)n(-c2nc3ccccc3c(=O)n2OCCOc2ccccc2)n1`, the cell count in test [1] amounted to 533. Further, the inhibition in test [1] was -9% (inactive); in test [3] it was -17.9% (inactive); in test [7], -12.3% (inactive); in test [8], -13.3% (inactive). The inhibition of aggregation in test [2] is -7.8% (inactive). Also, the results for the nuclei count in test [2] and in test [3] were 107% and 94.2%, respectively. Besides, the fluorescence slope is -0.453 (inactive) in test [4] and 0.00727 (inactive) in test [6]. In addition, the NADPH fluorescence slope in test [5] is 8.7e-05 (inactive).
`CCC(C)N=C1SCC(C)(/C=N/O)S1` (stereo not drawn): in test [1], the cell count was found to be 367. Also, the inhibition in test [1] was -7.2% (inactive); in test [3], -31.5% (inactive); in test [7], 9.86% (inactive); in test [8] it was 2.1% (inactive). Moreover, in test [2], the inhibition of aggregation was 16.5% (inactive). For the same compound, the values for the nuclei count in test [2] and in test [3] were 80.1% and 122%, respectively. Besides, the results for the fluorescence slope in test [4] and in test [6] were -0.55 (inactive) and 0.00292 (inactive), respectively. In addition, in test [5], the NADPH fluorescence slope is -6.5e-05 (inactive).
Consider `CS(=O)(=O)N(CC(=O)O)c1cccc(Cl)c1`, for which the cell count in test [1] stood at 358. In addition, the inhibition in test [1] was 9.8% (inactive); in test [3], -49% (inactive); in test [7] it was -12.6% (inactive); in test [8], -6.52% (inactive). In test [2], the inhibition of aggregation was -14.9% (inactive). Besides, the results for the nuclei count in test [2] and in test [3] were 106% and 121%, respectively. Besides, the fluorescence slope in test [4] is -0.544 (inactive); in test [6] it was 0.00338 (inactive). In addition, the NADPH fluorescence slope in test [5] is -0.00014 (inactive).
Turning to `O=C(CCC(=O)OCCCC(F)(F)C(F)(F)F)NC1CCCCC1`, in test [1], the cell count came to 424. In addition, the inhibition in test [1] is 4% (inactive); in test [3], -37.5% (inactive); in test [7], 13.9% (inactive); in test [8], 16.1% (inactive). Besides, in test [2], the inhibition of aggregation was 5.5% (inactive). Also, the figures for the nuclei count in test [2] and in test [3] were 108% and 122%, respectively. Further, the fluorescence slope is -0.53 (inactive) in test [4] and 0.00556 (inactive) in test [6]. Moreover, the NADPH fluorescence slope in test [5] was -4e-05 (inactive).
In the case of `O=c1nc(N2CCCC2)nc(Nc2ccccc2)[nH]1`, the cell count in test [1] came to 478. The inhibition in test [1] was 8.9% (inactive); in test [3] it was -62.6% (inactive); in test [7], 3.72% (inactive); in test [8], 3.61% (inactive). Besides, the inhibition of aggregation in test [2] is -12.9% (inactive). Moreover, the nuclei count was determined as 112% in test [2] and 115% in test [3]. The values for the fluorescence slope in test [4] and in test [6] were -0.559 (inactive) and 0.00545 (inactive), respectively. Besides, the NADPH fluorescence slope in test [5] was -4e-05 (inactive).
With `Cc1ccc(Cl)cc1NC(=O)CSc1nnc(C)n1-c1ccccc1`, in test [1], the cell count worked out at 783. The inhibition in test [1] is -5.4% (inactive); in test [3], -16% (inactive); in test [7], 21.8% (inactive); in test [8] it was 23.3% (inactive). Moreover, the inhibition of aggregation in test [2] was -28.9% (inactive). For the same compound, the figures for the nuclei count in test [2] and in test [3] were 100% and 96%, respectively. In addition, the fluorescence slope in test [4] was -0.551 (inactive); in test [6], 0.00502 (inactive). The NADPH fluorescence slope in test [5] was -4.3e-05 (inactive).
